Activity calls are given as the source filed them. The rule behind the calls is not given here.
Tests used:
[1] = tested on: CT26; test: Antiinvasive activity against mouse CT26 cells after 48 hrs by crystal violet staining based light microscopic analysis; type: functional, cell-based
Procedure, shortened: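 Transwell membrane upper surface coated with Matrigel diluted 1:5 in serum-free medium. 5 × 10^4 cells in serum-free medium in upper part, 10% FBS medium below, treated with various concentrations for 48 h. Non-invading cells removed; underside cells fixed in methanol, stained with 0.5% crystal violet, counted by light microscopy; expressed as % inhibition versus untreated.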

[2] = tested on: CT26; test: Inhibition of colony formation in mouse CT26 cells assessed as reduction in number of colonies up to 40 uM incubated for 24 hrs supplemented with fresh medium containing compound every 3 days for 12 days by crystal violet staining-based microscopic analysis; type: functional, cell-based
Procedure, shortened: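 400–800 cells per well seeded in 6-well plates; after 24 h, PEC (0–40 μM) added. Medium with or without compound replaced every three days for 12 days. Colonies washed in cold PBS, fixed in methanol, stained 15 min with 0.5% crystal violet and counted under a microscope. Mean ± SD of three experiments.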

[3] = tested on: CT26; test: Antimetastatic activity against mouse CT26 cells allografted in Balb/c mouse assessed as reduction in splenomegaly at 25 to 50 mg/kg, ip administered daily for 14 days starting from 6 days post implantation; type: functional, organism-based
Procedure, shortened: (§1)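 Female BALB/c mice (6–8 weeks) injected ip with 5 × 10^5 CT26 cells; from day 6, randomized (eight per group) to ip vehicle, 25 or 50 mg/kg once daily for 14 days. Abdominal circumference and body weight every 3 days; abdominal nodules counted by eye and weighed; spleens assessed; paraffin tumour sections immunostained (Ki-67, MMP-9, p-Stat3) with DAB detection.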

[4] = tested on: CT26; test: Antimetastatic activity against mouse CT26 cells allografted in Balb/c mouse assessed as decrease in CD11b-positive/Gr1-positive myeloid cells level in peripheral blood at 50 mg/kg, ip administered daily for 14 days starting from 6 days post implantation flow cytometric analysis (reference value: 33.2 %); type: functional; set-up: scale not given: the % may be the effect or the level left
[5] = tested on: CT26; test: Antiproliferative activity against mouse CT26 cells assessed as inhibition of cell viability up to 40 uM by MTT assay; type: functional, cell-based; conditions: TDE = time-dependent effect
Procedure, shortened: (§2)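 Exponentially growing cells (2–6 × 10^3 per well) seeded in 96-well plates for 24 h, then exposed to 0, 2.5, 5, 10, 20, 40 µM for 24, 48 and 72 h. MTT (5 mg/mL stock) added 2–4 h at 37 °C; formazan dissolved in DMSO, absorbance at 570 nm. Three independent experiments.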

[6] = tested on: HCT-116; test: Induction of apoptosis in human HCT116 cells assessed as necrotic cells at 20 uM after 48 hrs by Annexin V-FITC/propidium iodide staining-based flow cytometric analysis (reference value: 8.24 %); type: functional
Procedure, shortened: (§3)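 Cells (1–2 × 10^5 per well) seeded in six-well plates 24 h, treated at 0–40 μM for 24 h or 48 h, harvested, washed twice in cold PBS, stained with Annexin V-FITC/PI and analysed by flow cytometry; early (Annexin V only) and late (Annexin V and PI) apoptotic fractions quantified; three experiments.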

[7] = tested on: CT26; test: Induction of apoptosis in mouse CT26 cells assessed as increase in Bax protein expression up to 40 uM after 48 hrs by Western blot analysis; type: functional, cell-based
Procedure, shortened: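 CT26 cells exposed 48 h to PEC at 0, 10, 20 and 40 μM, washed twice in cold PBS, lysed in RIPA. Protein measured by Lowry and equalized, run on SDS-PAGE, blotted to PVDF. Blocked 1 h at 37 °C, primary antibodies (Bax, Bcl-2, pro-caspase-3, cleaved caspase-3) overnight at 4 °C, secondary 1 h, ECL detection, densitometry.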

[8] = tested on: HCT-116; test: Induction of apoptosis in human HCT116 cells assessed increase in Bax/Bcl2 protein ratio up to 40 uM after 48 hrs by Western blot analysis; type: functional, cell-based
Procedure, shortened: (§4)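 Cells treated 48 h at 0, 10, 20 and 40 μM, washed in cold PBS, lysed in RIPA; protein equalized by Lowry assay, resolved by SDS-PAGE, transferred to PVDF, blocked 1 h at 37 °C, primary antibody overnight at 4 °C, secondary 1 h, ECL detection, densitometry. β-actin loading control.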

[9] = tested on: CT26; test: Antimetastatic activity against mouse CT26 cells allografted in Balb/c mouse assessed as reduction in weight of tumour nodules weight at 50 mg/kg, ip administered daily for 14 days starting from 6 days post implantation; type: functional, organism-based; procedure, shortened: as §1
[10] = tested on: CT26; test: Anticlonogenic activity against mouse CT26 cells assessed as reduction in colony formation up to 40 uM incubated for 24 hrs supplemented with fresh medium containing compound every 3 days for 12 days by crystal violet staining-based microscopic analysis; type: functional, cell-based
Procedure, shortened: (§5)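 Cells seeded at 400–800 per well in 6-well plates; after 24 h, treated with 0–40 μM in fresh medium (with or without compound) replaced every three days for 12 days. Colonies fixed in methanol, stained with 0.5% crystal violet for 15 min and counted by microscope; reported as surviving colonies, mean ± SD of three experiments.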

[11] = tested on: CT26; test: Induction of apoptosis in mouse CT26 cells assessed as nuclear fragmentation up to 40 uM after 48 hrs by Hoechst 33258 staining-based fluorescent microscopic analysis; type: functional, cell-based
Procedure, shortened: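 CT26 cells plated at 1–2 × 10^5 per well on 18-mm coverslips in six-well plates for 24 h, then treated 48 h with PEC. Washed in cold PBS, fixed 15 min in 4% paraformaldehyde, stained with Hoechst 33258 (5 μg/ml). Nuclear morphology viewed by fluorescence microscopy (10×); positive cells counted, mean ± SD of three experiments.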

[12] = tested on: HCT-116; test: Antiproliferative activity against human HCT116 cells assessed as reduction in cell viability up to 40 uM by MTT assay; type: functional, cell-based; conditions: TDE = time-dependent effect; procedure, shortened: as §2
[13] = tested on: HCT-116; test: Induction of apoptosis in human HCT116 cells assessed as increase in Bax protein expression up to 40 uM after 48 hrs by Western blot analysis; type: functional, cell-based; procedure, shortened: as §4
[14] = tested on: CT26; test: Antimetastatic activity against mouse CT26 cells allografted in Balb/c mouse assessed as increase in infiltration of CD8+ T cells in blood at 50 mg/kg, ip administered daily for 14 days starting from 6 days post implantation flow cytometric analysis (reference value: 1.35 %); type: functional
[15] = tested on: CT26; test: Antimetastatic activity against ip dosed mouse CT26 cells allografted in Balb/c mouse assessed as reduction in number of tumour nodules administered daily for 14 days starting from 6 days post implantation; type: functional, organism-based; procedure, shortened: as §1
[16] = tested on: HCT-116; test: Induction of apoptosis in human HCT116 cells assessed as late apoptotic cells at 20 uM after 48 hrs by Annexin V-FITC/propidium iodide staining-based flow cytometric analysis (reference value: 3.87 %); type: functional; procedure, shortened: as §3
[17] = tested on: SW48; test: Anticlonogenic activity against human SW48 cells assessed as reduction in colony formation up to 40 uM incubated for 24 hrs supplemented with fresh medium containing compound every 3 days for 12 days by crystal violet staining-based microscopic analysis; type: functional, cell-based; procedure, shortened: as §5
[18] = tested on: CT26; test: Induction of apoptosis in mouse CT26 cells assessed as necrotic cells at 10 uM after 48 hrs by Annexin V-FITC/propidium iodide staining-based flow cytometric analysis (reference value: 1.80 %); type: functional
Procedure, shortened: (§6)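 CT26 cells seeded at 1–2 × 10^5 per well in six-well plates for 24 h, then exposed to PEC (0–40 μM) for 24 or 48 h. Cells harvested, washed twice in cold PBS, stained with Annexin V-FITC/PI and read by flow cytometry. Early apoptotic = Annexin V+ only; late apoptotic = Annexin V+/PI+. Mean ± SD of three experiments.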

[19] = tested on: CT26; test: Induction of apoptosis in mouse CT26 cells assessed as late apoptotic cells at 10 uM after 48 hrs by Annexin V-FITC/propidium iodide staining-based flow cytometric analysis (reference value: 6.49 %); type: functional; procedure, shortened: as §6

COc1ccc(-c2cc(=O)c3c(O)c(OC)c(O)cc3o2)cc1 [PECTOLINARIGENIN]
inhibition [1]: Dose-dependent effect
inhibition [2]: Active
Activity [3]: Active
Activity [4]: 20.4%
inhibition [5]: Tde
Activity [6]: 4.55%
Activity [7]: Active
Activity [8]: Active
Activity [9]: Active
inhibition [10]: Active
Activity [11]: Active
inhibition [12]: Tde
Activity [13]: Active
Activity [14]: 4.17%
Activity [15]: Dose-dependent effect
Activity [16]: 7.36%
inhibition [17]: Active
Activity [18]: 3.82%
Activity [19]: 15.5%
